ChEMBL document CHEMBL3407418, “Fragment-based drug discovery of 2-thiazolidinones as BRD4 inhibitors: 2. Structure-based optimization” (J Med Chem, 2015)
Calls of active or inactive are those of the source. The rule behind the calls is not given here.

What was measured:
[1] = Stability in human liver microsomes assessed as clearance at 1 uM pre-incubated for 5 mins followed by NADPH addition and measured after 5 to 30 mins post NADPH addition by LC/MS/MS method; assay type: ADME; conditions: read-out: CLH
Method in brief: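 Human liver microsomes (0.5 mg/mL) preincubated with 1 µM compound for 5 min at 37 °C in 0.1 M phosphate pH 7.4 with 1 mmol EDTA and 5 mmol MgCl2. Started with 1 mmol NADPH; sampled at 0, 5, 10 and 30 min. Quenched with equal volume of cold acetonitrile, vortexed, and centrifuged at 10,000 × g.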

Cytochrome P450 2C9 [2] = target: T1, Cytochrome P450 2C9 (Homo sapiens, UniProt P11712); experiment: Time dependent inhibition of CYP2C9 in human liver microsomes at 10 uM using diclofenac substrate preincubated for 5 mins before NADPH addition and measured after 20 mins post NADPH addition; assay type: ADME
CYP2C19 = CYP2C19 (Homo sapiens, UniProt P33261); experiment: Inhibition of CYP2C19 in human liver microsomes at 10 uM using mephenytoin substrate preincubated for 5 mins before NADPH addition and measured after 20 mins post NADPH addition; assay type: ADME; conditions: probe mephenytoin
Method in brief: (§1)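 Human liver microsomes 0.2 mg/mL, 1 mmol NADPH, 100 mmol phosphate pH 7.4, probe cocktail (10 μM midazolam, 100 μM testosterone, 10 μM dextromethorphan, 20 μM diclofenac, 100 μM phenacetin, 100 μM mephenytoin), test compound 10 μM or PBS; organic solvent <1%. 5 min preincubation at 37 °C, NADPH-generating system start, 20 min reaction; inhibition from metabolite formation relative to PBS.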

[3] = target: T2, Bromodomain-containing protein 4 (Homo sapiens, UniProt O60885); experiment: Inhibition of BRD4 in human HT-29 cells assessed as reduction in c-myc mRNA expression at 0.3125 uM to 5 uM uM after 24 hrs by RT-qPCR method; assay type: cell-based
Method in brief: (§2)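 HT-29 cells seeded overnight and exposed to compounds for 24 h; total RNA isolated, reverse-transcribed, and analysed by RT-qPCR with c-myc primers. Relative c-myc mRNA normalised to β-actin and expressed versus untreated control.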

CYP2D6 = CYP2D6 (Homo sapiens, UniProt P10635); experiment: Inhibition of CYP2D6 in human liver microsomes at 10 uM using dextromethorphan substrate preincubated for 5 mins before NADPH addition and measured after 20 mins post NADPH addition; assay type: ADME; conditions: liver microsomes, probe dextromethorphan; method in brief: as §1
CYP2C9 = CYP2C9 (Homo sapiens, UniProt P11712); experiment: (§3) Inhibition of CYP2C9 in human liver microsomes at 10 uM using diclofenac substrate preincubated for 5 mins before NADPH addition and measured after 20 mins post NADPH addition; assay type: ADME; conditions: liver microsomes, probe diclofenac; method in brief: as §1
Cytochrome P450 3A4 = Cytochrome P450 3A4 (Homo sapiens, UniProt P08684); experiment: Time dependent inhibition of CYP3A4 in human liver microsomes at 10 uM using midazolam substrate preincubated for 5 mins before NADPH addition and measured after 20 mins post NADPH addition; assay type: ADME
Cytochrome P450 2D6 = Cytochrome P450 2D6 (Homo sapiens, UniProt P10635); experiment: Time dependent inhibition of CYP2D6 in human liver microsomes at 10 uM using dextromethorphan substrate preincubated for 5 mins before NADPH addition and measured after 20 mins post NADPH addition; assay type: ADME
Cytochrome P450 2C19 = Cytochrome P450 2C19 (Homo sapiens, UniProt P33261); experiment: Time dependent inhibition of CYP2C19 in human liver microsomes at 10 uM using mephenytoin substrate preincubated for 5 mins before NADPH addition and measured after 20 mins post NADPH addition; assay type: ADME
[4] = target: T2, Bromodomain-containing protein 4; experiment: Inhibition of BRD4 in human HT-29 cells assessed as reduction in c-myc mRNA expression at 5 uM after 24 hrs by RT-qPCR method; assay type: cell-based; method in brief: as §2
[5] = target: T3, ATPase family AAA domain-containing protein 2 (Homo sapiens) (UniProt Q6PL18); experiment: Binding affinity to ATAD2 (unknown origin) assessed as increase in protein melting temperature at 50 umol by real-time PCR system based thermal shift assay
T3 sequence (whole entry): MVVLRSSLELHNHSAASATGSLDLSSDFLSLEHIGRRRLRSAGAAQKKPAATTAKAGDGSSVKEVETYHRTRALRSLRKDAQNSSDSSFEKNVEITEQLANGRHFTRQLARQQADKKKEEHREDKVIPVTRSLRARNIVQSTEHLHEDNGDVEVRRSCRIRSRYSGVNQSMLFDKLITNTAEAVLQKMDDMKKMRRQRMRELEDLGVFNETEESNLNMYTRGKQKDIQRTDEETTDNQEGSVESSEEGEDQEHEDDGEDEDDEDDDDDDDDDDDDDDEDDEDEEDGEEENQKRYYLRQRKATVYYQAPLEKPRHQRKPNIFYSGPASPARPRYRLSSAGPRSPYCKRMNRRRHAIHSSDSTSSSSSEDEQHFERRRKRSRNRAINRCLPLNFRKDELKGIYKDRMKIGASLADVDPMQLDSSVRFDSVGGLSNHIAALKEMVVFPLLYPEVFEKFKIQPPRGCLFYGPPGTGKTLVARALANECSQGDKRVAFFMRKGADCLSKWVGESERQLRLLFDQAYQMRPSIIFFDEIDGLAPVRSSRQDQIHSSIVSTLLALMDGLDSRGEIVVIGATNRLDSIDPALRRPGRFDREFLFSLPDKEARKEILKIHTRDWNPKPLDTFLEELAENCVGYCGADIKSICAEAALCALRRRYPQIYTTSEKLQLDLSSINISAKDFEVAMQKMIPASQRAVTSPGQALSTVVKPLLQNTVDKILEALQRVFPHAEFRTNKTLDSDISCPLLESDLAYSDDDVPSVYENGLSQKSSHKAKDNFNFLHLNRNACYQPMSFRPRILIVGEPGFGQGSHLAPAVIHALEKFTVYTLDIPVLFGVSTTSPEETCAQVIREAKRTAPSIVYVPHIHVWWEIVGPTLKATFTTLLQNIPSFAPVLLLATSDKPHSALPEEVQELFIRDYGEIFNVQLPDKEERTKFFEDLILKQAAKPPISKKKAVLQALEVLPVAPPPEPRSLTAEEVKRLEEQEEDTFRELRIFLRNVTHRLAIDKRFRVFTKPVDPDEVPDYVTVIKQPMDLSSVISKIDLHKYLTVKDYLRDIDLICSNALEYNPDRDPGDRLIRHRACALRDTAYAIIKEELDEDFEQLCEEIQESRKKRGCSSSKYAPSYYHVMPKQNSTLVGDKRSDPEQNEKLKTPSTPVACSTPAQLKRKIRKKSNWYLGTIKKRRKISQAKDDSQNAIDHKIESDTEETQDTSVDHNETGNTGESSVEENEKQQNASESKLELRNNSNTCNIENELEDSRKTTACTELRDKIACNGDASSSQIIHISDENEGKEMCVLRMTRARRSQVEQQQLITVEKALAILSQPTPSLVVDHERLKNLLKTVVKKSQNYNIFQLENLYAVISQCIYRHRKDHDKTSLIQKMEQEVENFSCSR
Method in brief: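 Bromodomain proteins in 10 mmol HEPES pH 7.5, 500 mmol NaCl at 75 μg/mL final; compound at 50 µmol final; SYPRO Orange probe at 1:1000. Four replicates per protein mixture. Melt curve read on a real-time PCR instrument, heating 25 °C to 99 °C at 1 °C/min under continuous fluorescence reading; binding taken as the rise in protein melting temperature.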

Cytochrome P450 2C9 [6] = target: T1, Cytochrome P450 2C9; experiment: as §3; assay type: ADME; conditions: microsomes, 20 min, 10 µM; method in brief: as §1

Sequence of CYP2C9 (P11712 whole entry): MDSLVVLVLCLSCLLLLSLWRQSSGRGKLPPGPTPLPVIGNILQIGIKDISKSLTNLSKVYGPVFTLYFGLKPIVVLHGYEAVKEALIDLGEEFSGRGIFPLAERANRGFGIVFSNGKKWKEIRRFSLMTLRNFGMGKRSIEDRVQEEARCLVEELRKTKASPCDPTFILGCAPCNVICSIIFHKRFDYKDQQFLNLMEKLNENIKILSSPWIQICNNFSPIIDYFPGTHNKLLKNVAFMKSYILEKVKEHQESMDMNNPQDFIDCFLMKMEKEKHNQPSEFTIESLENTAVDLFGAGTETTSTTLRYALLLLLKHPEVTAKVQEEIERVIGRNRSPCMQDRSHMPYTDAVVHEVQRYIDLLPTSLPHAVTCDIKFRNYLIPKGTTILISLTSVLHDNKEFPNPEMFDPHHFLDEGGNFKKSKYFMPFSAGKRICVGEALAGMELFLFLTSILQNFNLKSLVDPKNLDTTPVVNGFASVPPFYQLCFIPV
T1 sequence (P11712 whole entry): as above
Sequence of Cytochrome P450 2C19 (P33261 whole entry): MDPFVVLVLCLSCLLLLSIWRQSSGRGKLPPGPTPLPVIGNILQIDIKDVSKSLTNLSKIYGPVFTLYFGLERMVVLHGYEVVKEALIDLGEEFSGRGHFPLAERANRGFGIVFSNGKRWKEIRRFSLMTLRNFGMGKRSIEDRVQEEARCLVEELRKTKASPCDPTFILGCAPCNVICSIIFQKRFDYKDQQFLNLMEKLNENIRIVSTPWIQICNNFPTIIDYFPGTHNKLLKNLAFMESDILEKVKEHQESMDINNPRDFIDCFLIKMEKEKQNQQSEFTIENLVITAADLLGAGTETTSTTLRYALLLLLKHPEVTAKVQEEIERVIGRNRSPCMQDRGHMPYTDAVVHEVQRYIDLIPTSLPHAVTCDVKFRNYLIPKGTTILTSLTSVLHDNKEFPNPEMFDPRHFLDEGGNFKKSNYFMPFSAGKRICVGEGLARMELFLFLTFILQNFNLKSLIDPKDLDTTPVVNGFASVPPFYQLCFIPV
Sequence of CYP2C19 (P33261 whole entry): as above
Sequence of Cytochrome P450 2D6 (P10635 whole entry): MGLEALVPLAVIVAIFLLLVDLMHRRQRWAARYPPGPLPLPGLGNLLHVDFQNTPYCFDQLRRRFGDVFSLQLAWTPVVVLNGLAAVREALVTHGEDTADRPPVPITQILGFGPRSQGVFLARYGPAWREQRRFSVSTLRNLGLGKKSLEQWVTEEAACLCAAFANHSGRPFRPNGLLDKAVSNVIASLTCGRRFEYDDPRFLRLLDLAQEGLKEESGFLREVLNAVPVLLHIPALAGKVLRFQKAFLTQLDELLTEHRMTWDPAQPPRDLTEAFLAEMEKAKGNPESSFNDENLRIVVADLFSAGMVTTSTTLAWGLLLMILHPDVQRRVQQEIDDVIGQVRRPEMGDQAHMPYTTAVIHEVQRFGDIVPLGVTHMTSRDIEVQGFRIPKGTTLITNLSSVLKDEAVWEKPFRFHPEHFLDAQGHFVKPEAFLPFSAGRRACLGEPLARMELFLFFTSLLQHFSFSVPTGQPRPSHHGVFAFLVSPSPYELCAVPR
Sequence of CYP2D6 (P10635 whole entry): as above
Sequence of Cytochrome P450 3A4 (P08684 whole entry): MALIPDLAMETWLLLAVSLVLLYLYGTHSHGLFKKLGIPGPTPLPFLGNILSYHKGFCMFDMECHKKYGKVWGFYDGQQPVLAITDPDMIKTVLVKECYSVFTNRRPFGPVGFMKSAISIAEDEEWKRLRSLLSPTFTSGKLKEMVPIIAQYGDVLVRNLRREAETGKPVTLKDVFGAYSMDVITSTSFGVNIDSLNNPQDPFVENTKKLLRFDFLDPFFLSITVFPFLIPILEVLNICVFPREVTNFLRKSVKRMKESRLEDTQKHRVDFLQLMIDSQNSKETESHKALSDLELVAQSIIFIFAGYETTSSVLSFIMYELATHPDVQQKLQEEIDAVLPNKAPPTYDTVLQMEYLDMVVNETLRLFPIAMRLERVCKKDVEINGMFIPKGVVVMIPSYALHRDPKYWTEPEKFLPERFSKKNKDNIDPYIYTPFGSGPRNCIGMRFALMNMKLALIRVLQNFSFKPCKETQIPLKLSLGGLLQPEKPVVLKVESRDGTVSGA

Compound	microsomal CLint at 1 µM [1] [µL/min/mg]	TDI (Cytochrome P450 2C9 [2])	inhibition at 20 min, 10 µM (CYP2C19) [%]	inhibition [3]	inhibition at 20 min, 10 µM (CYP2D6) [%]	inhibition at 20 min, 10 µM (CYP2C9) [%]	TDI (Cytochrome P450 3A4)	TDI (Cytochrome P450 2D6)	TDI (Cytochrome P450 2C19)	inhibition [4] [%]	ΔTm [5] [°C]	inhibition (INH) (Cytochrome P450 2C9 [6])
O=C(Nc1cc(-c2csc(=O)[nH]2)cc(S(=O)(=O)NC2CCCC2)c1)C1CC1	74	Not Active	32	Active	17	14	Not Active	Not Active	Not Active	> 60	3.55	–
Cc1c(N)cc(-c2csc(=O)[nH]2)cc1S(=O)(=O)NC1CCCC1	66	Not Active	3	Active	3	–	Not Active	Not Active	Not Active	90	2.7	Not Active
Nc1ccc(-c2csc(=O)[nH]2)cc1S(=O)(=O)NC1CCCC1	20	–	57	–	18	74	Active	–	–	–	3.28	–
Cc1c(Br)cc(-c2csc(=O)[nH]2)cc1S(=O)(=O)NC1CCCC1	84	Active	28	Active	39	–	–	–	–	> 60	3.42	Not Active
COc1ccc(-c2csc(=O)[nH]2)cc1S(=O)(=O)NC1CCCC1	56	–	26	–	–	10	–	Active	Active	–	1.36	–
Cc1ccc(-c2csc(=O)[nH]2)cc1S(=O)(=O)NC1CCCC1	128	Active	45	–	27	–	–	–	Active	–	1.44	Not Active
